In ChEMBL document CHEMBL1136228 (Bioorg Med Chem Lett, 2003):
Several values for one entry are separate records, joined by “and”; a condition that tells them apart may be missing. Identical values can stand only once.

Key:
Mus musculus [1] = experiment: Fasting plasma glucose levels after 3 mg/kg peroral administration in db/db Mouse; type: functional; conditions: route oral
Method in brief: (§1)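 db/db (lepr db-3J/lepr db-3J) mice dosed orally once daily for 11 days; fasting plasma glucose measured at day 11. Correction is expressed as mean glucose lowering, as a percentage of the difference between vehicle-treated db/db and lean control mice.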

Mus musculus [2] = experiment: Fasting plasma glucose level after 10 mg/kg peroral administration in db/db Mouse; type: functional; conditions: route oral; method in brief: as §1
[3] = biological target: T1, Peroxisome proliferator-activated receptor gamma (Homo sapiens, UniProt P37231)
T1 sequence (P37231 whole entry): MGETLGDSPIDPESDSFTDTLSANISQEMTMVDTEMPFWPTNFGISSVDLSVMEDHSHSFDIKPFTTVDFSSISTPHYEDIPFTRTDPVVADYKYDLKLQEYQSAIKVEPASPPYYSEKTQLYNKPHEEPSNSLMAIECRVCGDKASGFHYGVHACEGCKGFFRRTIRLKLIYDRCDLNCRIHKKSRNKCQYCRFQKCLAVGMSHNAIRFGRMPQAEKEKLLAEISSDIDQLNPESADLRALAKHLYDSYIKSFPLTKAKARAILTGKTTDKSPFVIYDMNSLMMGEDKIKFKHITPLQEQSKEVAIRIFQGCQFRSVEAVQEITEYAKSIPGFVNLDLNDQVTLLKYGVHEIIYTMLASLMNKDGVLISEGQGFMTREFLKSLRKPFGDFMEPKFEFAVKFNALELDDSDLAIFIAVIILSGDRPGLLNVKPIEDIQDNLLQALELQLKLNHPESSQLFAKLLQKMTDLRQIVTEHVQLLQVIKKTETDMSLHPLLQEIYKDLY

[4] = biological target: T2, Peroxisome proliferator-activated receptor alpha (Homo sapiens, UniProt Q07869)
T2 sequence (Q07869 whole entry): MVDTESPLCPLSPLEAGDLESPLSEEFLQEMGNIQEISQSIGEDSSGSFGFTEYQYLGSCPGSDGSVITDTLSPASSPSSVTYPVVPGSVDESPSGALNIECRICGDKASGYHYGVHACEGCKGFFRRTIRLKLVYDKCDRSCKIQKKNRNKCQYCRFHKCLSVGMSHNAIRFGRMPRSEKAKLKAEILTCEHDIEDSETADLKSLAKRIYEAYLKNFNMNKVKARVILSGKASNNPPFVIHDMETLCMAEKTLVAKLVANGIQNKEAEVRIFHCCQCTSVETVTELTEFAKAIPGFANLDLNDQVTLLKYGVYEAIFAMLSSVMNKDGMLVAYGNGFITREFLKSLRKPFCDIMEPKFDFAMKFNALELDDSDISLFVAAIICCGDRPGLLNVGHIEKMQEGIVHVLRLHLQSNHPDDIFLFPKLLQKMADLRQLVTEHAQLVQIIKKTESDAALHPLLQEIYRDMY

[5] = biological target: T2, Peroxisome proliferator-activated receptor alpha; remark: listed apart in the source
[6] = biological target: T1, Peroxisome proliferator-activated receptor gamma; remark: listed apart in the source
Rattus norvegicus [7] = experiment: Body weight of Sprague-Dawley rat after 30 mg/kg peroral administration; conditions: route oral
Rattus norvegicus [8] = experiment: Heart weight of Sprague-Dawley rat after 30 mg/kg peroral administration; conditions: route oral
Rattus norvegicus [9] = experiment: Triglyceride change in Sprague-Dawley rat after 30 mg/kg peroral administration; conditions: route oral
Rattus norvegicus [10] = experiment: Total Cholesterol change in Sprague-Dawley rat after 30 mg/kg peroral administration; conditions: route oral
Rattus norvegicus [11] = experiment: Brown adipose tissue weight in Sprague-Dawley rat after 30 mg/kg peroral administration; conditions: route oral
Mus musculus [12] = experiment: Fasting plasma glucose levels after 150 mg/kg peroral administration in db/db Mouse; type: functional; conditions: route oral; method in brief: as §1
[13] = biological target: T1, Peroxisome proliferator-activated receptor gamma; experiment: Binding affinity towards peroxisome proliferator activated receptor gamma (PPAR gamma); Not active
Method in brief: (§2)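 Scintillation proximity (SPA) radioligand binding assay run at 15 C. The IC50 is converted to an apparent Ki with the Cheng-Prusoff equation.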

[14] = biological target: T2, Peroxisome proliferator-activated receptor alpha; experiment: Binding affinity towards human peroxisome proliferator activated receptor alpha (PPAR alpha) by HTRF assay; Weakly active
Rattus norvegicus [15] = experiment: Body weight of Sprague-Dawley rat after 150 mg/kg peroral administration; conditions: route oral
Rattus norvegicus [16] = experiment: Heart weight of Sprague-Dawley rat after 150 mg/kg peroral administration; conditions: route oral
Rattus norvegicus [17] = experiment: Triglyceride change in Sprague-Dawley rat after 150 mg/kg peroral administration; conditions: route oral
Rattus norvegicus [18] = experiment: Total Cholesterol change in Sprague-Dawley rat after 150 mg/kg peroral administration; conditions: route oral
Rattus norvegicus [19] = experiment: Brown adipose tissue weight in Sprague-Dawley rat after 150 mg/kg peroral administration; conditions: route oral
Mus musculus [20] = experiment: Fasting plasma glucose levels after 30 mg/kg peroral administration in db/db Mouse; type: functional; conditions: route oral; method in brief: as §1
[21] = biological target: T2, Peroxisome proliferator-activated receptor alpha; experiment: Binding affinity towards peroxisome proliferator activated receptor alpha (PPAR alpha); Not active; method in brief: as §2
[22] = biological target: T2, Peroxisome proliferator-activated receptor alpha; experiment: Binding affinity towards human peroxisome proliferator activated receptor alpha (PPAR alpha) by HTRF assay; Not active
[23] = biological target: T2, Peroxisome proliferator-activated receptor alpha; experiment: Binding affinity towards human peroxisome proliferator activated receptor gamma (PPAR alpha) by HTRF assay; Weakly active
Mus musculus [24] = experiment: Fasting plasma glucose levels after 1 mg/kg peroral administration in db/db Mouse; type: functional; conditions: route oral; method in brief: as §1
[25] = Bioavailability was determined in rat; type: ADME, organism-based; conditions: in vivo
[26] = biological target: T1, Peroxisome proliferator-activated receptor gamma; experiment: Binding affinity towards peroxisome proliferator activated receptor gamma (PPAR gamma): Weakly active

Row | Structure (SMILES) | FPG correction (Mus musculus [1]) | FPG correction (Mus musculus [2]) | Ki [3] | EC50 [4] | Ki [5] | EC50 [6] | Body weight (Rattus norvegicus [7]) | Heart weight (Rattus norvegicus [8]) | Change (Rattus norvegicus [9]) | Change (Rattus norvegicus [10]) | BAT weight (Rattus norvegicus [11]) | FPG correction (Mus musculus [20]) | also measured
1 | CCCc1cc2c(C(F)(F)F)noc2c(CCC)c1OC(C(=O)O)c1ccc(Cl)cc1 (stereo not drawn) | 31% | 74% | 175 nM | 10 nM | 105 nM | 110 nM | 297 g | 1.17 g | -56% | -23% | 0.22 g |  | 
2 | CC(C)(Oc1ccc(C(=O)c2ccc(Cl)cc2)cc1)C(=O)O [FENOFIBRIC ACID] |  |  |  |  | 35000 nM |  |  |  |  |  |  |  | FPG correction (Mus musculus [12]): 17%; Ki [13]: Not Active; Ki [14]: Partially active; Body weight (Rattus norvegicus [15]): 308 g; Heart weight (Rattus norvegicus [16]): 1.18 g; Change (Rattus norvegicus [17]): -23%; Change (Rattus norvegicus [18]): -18%; BAT weight (Rattus norvegicus [19]): 0.33 g
3 | CCCc1cc2c(CC)noc2c(CCC)c1OC(C(=O)O)c1ccccc1 (stereo not drawn) |  |  | 2680 nM | 80 nM | 61 nM | 560 nM |  |  |  |  |  |  | 
4 | CCCc1cc2c(C(F)(F)F)noc2c(CCC)c1OC(C(=O)O)c1ccc(OCc2ccccn2)cc1 (stereo not drawn) |  |  | 268 nM | 19 nM | 64 nM | 47 nM | 297 g | 1.15 g | -47% | -38% | 0.42 g |  | FPG correction (Mus musculus [20]; 30 mg/kg): 90% and 51%
5 | CN(CCOc1ccc(CC2SC(=O)NC2=O)cc1)c1ccccn1.O=C(O)/C=C\C(=O)O (stereo not drawn) [ROSIGLITAZONE MALEATE] |  |  |  |  |  |  |  |  |  | 1% |  |  | Ki [21]: Not Active; Ki [22]: Not Active; Body weight (Rattus norvegicus [7]; 30 mg/kg): 310 g and 322 g; BAT weight (Rattus norvegicus [11]; 30 mg/kg): 0.74 g and 0.63 g
6 | Cc1cccc(Nc2cc(Cl)nc(SCC(=O)O)n2)c1C [PIRINIXIC ACID] |  |  |  |  |  |  |  |  |  |  |  | 20% | EC50 [23]: Partially active; Ki [21]: Not Active; Ki [13]: Not Active
7 | CCCc1cc2c(C(F)(F)F)noc2c(CCC)c1OC(C(=O)O)c1ccc(C(C)C)cc1 (stereo not drawn) | 31% | 61% |  |  |  |  |  |  |  |  |  |  | 
8 | CCCc1cc2c(C(F)(F)F)noc2c(CCC)c1OC(C(=O)O)c1ccc(C(F)(F)F)cc1 (stereo not drawn) | 41% | 83% | 104 nM | 23 nM | 18 nM | 79 nM | 318 g | 1.14 g | -41% | -32% | 0.27 g |  | FPG correction (Mus musculus [24]): 21%
9 | CCCc1cc2c(C(F)(F)F)noc2c(CCC)c1OC(C(=O)O)c1ccccc1 (stereo not drawn) |  |  | 956 nM | 15 nM | 37 nM | 365 nM | 276 g | 1.05 g | -52% | -27% | 0.28 g | 91% | bioavailability [25]: 11%
10 | CCCc1c(OC(C(=O)O)c2ccccc2)ccc2c(C(F)(F)F)noc12 (stereo not drawn) |  |  |  | 836 nM | 98 nM | 4600 nM |  |  |  |  |  | -5% | Ki [26]: Partially active
